Source: ChEMBL document CHEMBL1821694, “Design and synthesis of novel amide AKT1 inhibitors with selectivity over CDK2” (Bioorg Med Chem Lett, 2011)

Tests used:
[1] = target: Cyclin-dependent kinase 2 (Homo sapiens, UniProt P24941); experiment: Inhibition of CDK2
[2] = Inhibition of PKA
[3] = target: T1, RAC-alpha serine/threonine-protein kinase (Homo sapiens, UniProt P31749); experiment: Inhibition of AKT1-mediated PRAS40 phosphorylation in human U87MG cells after 1 hr in presence of 5% FBS by ELISA assay; format: cell-based, U-87MG ATCC
T1 sequence (P31749 whole entry): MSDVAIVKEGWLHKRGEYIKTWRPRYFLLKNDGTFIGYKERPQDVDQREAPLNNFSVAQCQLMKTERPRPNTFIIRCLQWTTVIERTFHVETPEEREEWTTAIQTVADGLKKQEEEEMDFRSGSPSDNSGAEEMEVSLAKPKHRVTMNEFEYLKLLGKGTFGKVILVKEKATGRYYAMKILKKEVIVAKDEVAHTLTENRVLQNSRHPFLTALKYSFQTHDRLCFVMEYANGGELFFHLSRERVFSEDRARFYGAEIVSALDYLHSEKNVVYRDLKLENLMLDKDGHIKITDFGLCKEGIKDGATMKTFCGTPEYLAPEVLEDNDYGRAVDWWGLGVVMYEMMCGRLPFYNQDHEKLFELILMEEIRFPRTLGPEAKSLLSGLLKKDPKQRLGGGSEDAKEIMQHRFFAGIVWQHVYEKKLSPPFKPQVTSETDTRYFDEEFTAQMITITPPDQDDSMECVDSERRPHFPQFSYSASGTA
Procedure, shortened: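 U87MG cells kept in medium with 5% FBS; inhibitor added as threefold serial dilutions, 1 h incubation at 37 °C, then phospho-PRAS40 measured. Values are means ± SD, n ≥ 3.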

[4] = target: T1, RAC-alpha serine/threonine-protein kinase; experiment: Inhibition of AKT1
[5] = Metabolic stability in human liver microsomes assessed as compound turnover; format: ADME, Microsome; details: read-out: Activity
Liver microsomes = experiment: Metabolic stability in rat liver microsome; format: ADME
[6] = Clearance in rat; format: ADME, organism-based; details: in vivo

Row | SMILES | IC50 [1] [nM] | IC50 [2] [nM] | IC50 [3] [nM] | IC50 [4] [nM] | metabolised [5] [%] | Stability (Liver microsomes) [%] | clearance [6] [mL/min/kg]
1 | N[C@H](CNc1nnc(-c2ccc3cnccc3c2)s1)Cc1ccc(C(F)(F)F)cc1 | 50 | 6 |  |  |  |  | 
2 | N[C@H](CNC(=O)c1ccc2cnccc2c1)Cc1ccc(C(F)(F)F)cc1 | > 25000 | 1560 |  | 3380 |  |  | 
3 | CC(C)CN1CCC([C@@H](NC(=O)c2ccc3cnccc3c2)c2ccc(Cl)c(Cl)c2)CC1 | > 25000 | 2010 |  | 2140 |  |  | 
4 | O=C(N[C@@H](c1ccc(Cl)c(Cl)c1)C1CCN(Cc2ccccc2)CC1)c1ccc2cnccc2c1 | > 25000 | 390 |  | 240 |  |  | 
5 | O=C(N[C@@H](c1ccc(Cl)c(Cl)c1)C1CCN(Cc2ccc(C(F)(F)F)cc2)CC1)c1ccc2cnccc2c1 | > 25000 | 980 |  | 2300 |  |  | 
6 | O=C(NC(c1ccccc1)C1CCNCC1)c1ccc2cnccc2c1 (racemic) | 19700 | 250 |  | 850 |  |  | 
7 | O=C(NC(c1ccc2ccccc2c1)C1CCNCC1)c1ccc2cnccc2c1 (racemic) | > 25000 | 260 |  | 400 |  |  | 
8 | O=C(NC(c1nccs1)C1CCNCC1)c1ccc2cnccc2c1 (racemic) | > 25000 | 1070 |  | 1570 |  |  | 
9 | COc1ccc(C(NC(=O)c2ccc3cnccc3c2)C2CCNCC2)cc1F (racemic) | > 25000 | 130 |  | 1510 |  |  | 
10 | O=C(NC(c1ccc(F)c(F)c1)C1CCNCC1)c1ccc2cnccc2c1 (racemic) | > 25000 | 160 |  | 2680 |  |  | 
11 | O=C(NC(c1ccc(Cl)c(-c2ccccc2)c1)C1CCNCC1)c1ccc2cnccc2c1 (racemic) | > 25000 | 220 |  | 200 |  |  | 
12 | O=C(NC(c1ccc(Cl)cc1)C1CCNCC1)c1ccc2cnccc2c1 (racemic) | > 25000 | 130 |  | 190 |  |  | 
13 | O=C(NC(c1cccc(Cl)c1Cl)C1CCNCC1)c1ccc2cnccc2c1 (racemic) | > 25000 | 100 |  | 120 |  |  | 
14 | O=C(NC(c1cnc(Cl)c(Cl)c1)C1CCNCC1)c1ccc2cnccc2c1 (racemic) | > 25000 | 230 |  | 140 |  |  | 
15 | O=C1Cc2cc(C(=O)NC(c3ccc(Cl)c(Cl)c3)C3CCNCC3)ccc2N1 (racemic) |  | 1150 |  | 350 |  |  | 
16 | O=C(NC(c1ccc(Cl)c(Cl)c1)C1CCNCC1)c1ccc2[nH]c(=O)oc2c1 (racemic) |  | 13700 |  | 460 |  |  | 
17 | O=C(NC(c1ccc(Cl)c(Cl)c1)C1CCNCC1)c1ccc2[nH]ncc2c1 (racemic) |  | 290 |  | 250 |  |  | 
18 | COc1ccc(-c2cc3cnccc3cc2C(=O)NC(c2ccc(Cl)c(Cl)c2)C2CCNCC2)cc1 (racemic) |  | 670 |  | 6850 |  |  | 
19 | O=C(NC(c1ccc(Cl)c(Cl)c1)C1CCNCC1)c1ccc2cnc(Cl)cc2c1 (racemic) |  |  |  | 140 |  |  | 
20 | O=C(NC(c1ccc(Cl)c(Cl)c1)C1CCCCC1)c1ccc2cnccc2c1 (racemic) | > 25000 | > 25000 |  | 5800 |  |  | 
21 | O=C(NC(c1cncnc1)c1ccc(Cl)c(Cl)c1)c1ccc2cnccc2c1 (racemic) | > 25000 | 3410 |  | 12700 |  |  | 
22 | O=C(NC(c1ccncc1)c1ccc(Cl)c(Cl)c1)c1ccc2cnccc2c1 (racemic) | > 25000 | > 25000 |  | 20400 |  |  | 
23 | O=C(NC(c1ccc(Cl)c(Cl)c1)C1CCNCC1)c1ccc2cnncc2c1 (single isomer, unassigned) |  | 850 |  | 330 |  |  | 

Second part, the molecule after the results:

Row | IC50 [1] [nM] | IC50 [2] [nM] | IC50 [3] [nM] | IC50 [4] [nM] | metabolised [5] [%] | Stability (Liver microsomes) [%] | clearance [6] [mL/min/kg] | SMILES
24 | 190 | 170 | 300 | 20 |  |  |  | N[C@H](CNc1nnc(-c2ccc3c(c2)CC(=O)N3)s1)Cc1ccc(C(F)(F)F)cc1
25 | 21000 |  |  | 20 |  |  |  | O=C(NC(c1ccc(Cl)c(Cl)c1)C1CCCNC1)c1ccc2cnccc2c1 (stereo not drawn)
26 | 690 | 10 | 240 | 7 | 10.9 | 33.4 | 173 | O=C(N[C@@H](c1ccc(Cl)c(Cl)c1)C1CNC1)c1ccc2cnccc2c1
27 | 9800 | 30 |  | 110 |  |  |  | O=C(N[C@H](c1ccc(Cl)c(Cl)c1)C1CNC1)c1ccc2cnccc2c1
28 | 360 | 10 |  | 7 |  |  |  | CN1CC([C@@H](NC(=O)c2ccc3cnccc3c2)c2ccc(Cl)c(Cl)c2)C1
29 | > 25000 | 10 |  | 30 |  |  |  | O=C(NC(c1ccc(Cl)c(Cl)c1)C1CCNC1)c1ccc2cnccc2c1 (mixture of isomers)
30 | > 25000 | 160 |  | 80 |  |  |  | N#Cc1cc(C(NC(=O)c2ccc3cnccc3c2)C2CCNCC2)ccc1Cl (racemic)
31 | > 25000 | 30 |  | 70 |  |  |  | O=C(NC(c1cccc(Cl)c1)C1CCNCC1)c1ccc2cnccc2c1 (racemic)
32 | > 25000 |  |  | 40 |  |  |  | O=C(NC(c1ccc(Cl)c(F)c1)C1CCNCC1)c1ccc2cnccc2c1 (racemic)
33 | > 25000 | 50 |  | 40 |  |  |  | O=C(NC(c1ccc(Cl)c(Cl)c1)C1CCNCC1)c1ccc2cnccc2c1 (racemic)
34 |  | 30 |  | 39 |  |  |  | COc1cc2cnccc2cc1C(=O)NC(c1ccc(Cl)c(Cl)c1)C1CCNCC1 (racemic)
35 | > 25000 | 90 | 390 | 20 | 10 | 15.9 | 58.3 | O=C(NC(c1ccc(Cl)c(Cl)c1)C1CCNCC1)c1ccc2cnc(F)cc2c1 (racemic)
